Assay [1] has as its system Talaromyces marneffei. Description: Antifungal activity against Penicillium marneffei at […] ug/ml after 3 to 4 days. Type of assay: functional. The conditions noted are these: read-out: IZ.
Assay [2] relates to Aspergillus flavus. The experiment in a line: Antifungal activity against Aspergillus flavus NCIM 524 at […] ug/ml after 3 to 4 days. Type of assay: functional. To be noted: read-out: IZ.
In assay [3] the test system is Staphylococcus aureus. The experiment in a line: Antibacterial activity against Staphylococcus aureus ATTC 25923 at […] ug/ml after 3 to 4 days. Type of assay: functional. The conditions noted are these: read-out: IZ.
Assay [4] concerns Escherichia coli. The experiment in a line: Antibacterial activity against Escherichia coli ATTC 25922 after 16 to 18 hrs by serial plate dilution method. Type of assay: functional. To be noted: ATCC25922. Put shortly:
(§1)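 Serial dilutions were made in Mueller-Hinton broth in tubes, adjusted to […] with phosphate buffer, and inoculated with a standardized bacterial suspension. Tubes were incubated at 37 °C for 16–18 h. MIC was taken as the lowest concentration with no visible growth.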

In assay [5] the test system is Aspergillus fumigatus. Description: Antifungal activity against Aspergillus fumigatus NCIM 902 by serial plate dilution method. Type of assay: functional.
In assay [6] the test system is Pseudomonas aeruginosa. Description: Antibacterial activity against Pseudomonas aeruginosa ATTC 27853 after 16 to 18 hrs by serial plate dilution method. Type of assay: functional. The conditions noted are these: ATCC27853. Put shortly:
as §1

The subject of assay [7] is Pseudomonas aeruginosa. Description: microbe, parasite or virus in culture. It is filed as functional. The conditions noted are these: ATCC27853, read-out: IZ.
Assay [8] has as its system Klebsiella pneumoniae. Description: Antibacterial activity against Klebsiella pneumoniae after 16 to 18 hrs by serial plate dilution method. It is filed as functional. Put shortly: as §1
In assay [9] the test system is Staphylococcus aureus. The experiment in a line: Antibacterial activity against Staphylococcus aureus ATTC 25923 after 16 to 18 hrs by serial plate dilution method. Type of assay: functional. A digest of the protocol:
as §1

Assay [10] deals with Aspergillus flavus. The experiment in a line: Antifungal activity against Aspergillus flavus NCIM 524 by serial plate dilution method. Type of assay: functional. A digest of the protocol: (§2)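 Agar of peptone 1 g, D-glucose 4 g and agar 2 g per 100 mL water, pH 5.7, was lawned with a fungal spore suspension in normal saline. The excess was decanted and plates were dried at 37 °C for 1 h. Wells were punched and compounds in DMSO were added, with a DMSO control. Plates were run in triplicate at 37 °C for 3–4 days, and the inhibition zone diameter was measured.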

Assay [11] has as its system Escherichia coli. Description: microbe, parasite or virus in culture. It is filed as functional. The conditions noted are these: ATCC25922, read-out: IZ.
Assay [12] deals with Klebsiella pneumoniae. The experiment in a line: microbe, parasite or virus in culture. Type of assay: functional. To be noted: read-out: IZ.
The test system of assay [13] is Aspergillus fumigatus. Description: Antifungal activity against Aspergillus fumigatus NCIM 902 at 6.5 ug/ml after 3 to 4 days. The conditions noted are these: read-out: IZ. Type of assay: functional. A digest of the protocol: as §2
Assay [14] relates to Talaromyces marneffei. Description: Antifungal activity against Penicillium marneffei by serial plate dilution method. It is filed as functional. A digest of the protocol:
as §2

The test system of assay [15] is Trichophyton mentagrophytes. Description: Antifungal activity against Trichophyton mentagrophytes by serial plate dilution method. It is filed as functional.
Assay [16] relates to Rattus norvegicus. Description: Antiinflammatory activity against carrageenan-induced paw oedema in albino rat at 50 mg/kg, po relative to control. It is filed as functional. Put shortly:
(§3)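 Albino rats of 180–250 g were fasted 18 h and placed in groups of six. Samples were suspended in 2% w/v acacia mucilage, and the vehicle group served as control. 30 min after dosing, carrageenan (1 mg mL⁻¹, 0.1 mL) was injected subcutaneously into the right hind paw. Paw volume was measured immediately and at 3 h, and % oedema inhibition was calculated versus vehicle controls.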
(The carrageenan paw model is a standard test of acute inflammation.)

Assay [17] has as its system Trichophyton mentagrophytes. The experiment in a line: Antifungal activity against Trichophyton mentagrophytes at […] ug/ml after 3 to 4 days. To be noted: read-out: IZ. Type of assay: functional.
The test system of assay [18] is Aspergillus fumigatus. The experiment in a line: Antifungal activity against Aspergillus fumigatus NCIM 902 at 12 ug/ml after 3 to 4 days. Type of assay: functional. To be noted: read-out: IZ. A digest of the protocol: as §2
Assay [19] concerns Talaromyces marneffei. Description: Antifungal activity against Penicillium marneffei at 12 ug/ml after 3 to 4 days. It is filed as functional. The conditions noted are these: read-out: IZ. A digest of the protocol:
as §2

In assay [20] the test system is Staphylococcus aureus. The experiment in a line: Antibacterial activity against Staphylococcus aureus ATTC 25923 at 12 ug/ml after 3 to 4 days. Type of assay: functional. The conditions noted are these: read-out: IZ. Put shortly:
(§4)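 Agar well diffusion. Plates were seeded with a bacterial suspension, the excess was decanted and plates were dried at 37 °C for 1 h. Wells were punched and compounds in DMSO were added, with DMSO wells as control. Plates were run in triplicate at 37 °C for 3–4 days and zones of inhibition were scored.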

For assay [21], the system named is Klebsiella pneumoniae. Description: Antibacterial activity against Klebsiella pneumoniae at 12 ug/ml after 3 to 4 days. The conditions noted are these: read-out: IZ. It is filed as functional. A digest of the protocol:
as §4

The test system of assay [22] is Aspergillus fumigatus. The experiment in a line: Antifungal activity against Aspergillus fumigatus NCIM 902 at […] ug/ml after 3 to 4 days. It is filed as functional. To be noted: read-out: IZ.
The test system of assay [23] is Trichophyton mentagrophytes. Description: Antifungal activity against Trichophyton mentagrophytes at 12 ug/ml after 3 to 4 days. To be noted: read-out: IZ. Type of assay: functional. Put shortly: as §2
Assay [24] has as its system Aspergillus flavus. Description: Antifungal activity against Aspergillus flavus NCIM 524 at 12 ug/ml after 3 to 4 days. Type of assay: functional. To be noted: read-out: IZ. Put shortly: as §2
For assay [25], the system named is Escherichia coli. Description: Antibacterial activity against Escherichia coli ATTC 25922 at 12 ug/ml after 3 to 4 days. It is filed as functional. The conditions noted are these: ATCC25922, read-out: IZ. A digest of the protocol: as §4
The test system of assay [26] is Trichophyton mentagrophytes. Description: Antifungal activity against Trichophyton mentagrophytes at 3.125 ug/ml after 3 to 4 days. It is filed as functional. To be noted: read-out: IZ. A digest of the protocol:
as §2

The test system of assay [27] is Aspergillus flavus. Description: Antifungal activity against Aspergillus flavus NCIM 524 at 3.125 ug/ml after 3 to 4 days. Type of assay: functional. To be noted: read-out: IZ. A digest of the protocol:
as §2

The test system of assay [28] is Staphylococcus aureus. The experiment in a line: microbe, parasite or virus in culture. The conditions noted are these: read-out: IZ.
Assay [29] deals with Rattus norvegicus. The experiment in a line: Antiinflammatory activity against carrageenan-induced paw oedema in albino rat at 1.5 mg/kg, po, relative to control. Type of assay: functional. A digest of the protocol: as §3

Values after ≈ are worked out from the molar mass of the structure shown.

As to `COc1ccc(-c2nn3c(-c4cc(Cl)cc(Cl)c4Cl)nnc3s2)cc1`, the zone of inhibition at 6.25 µg/mL in the assay with Talaromyces marneffei [1], with Aspergillus flavus [2], with Staphylococcus aureus [3], in the assay with Pseudomonas aeruginosa [7], in the assay with Escherichia coli [11] and in the assay with Klebsiella pneumoniae [12] was 16 mm throughout. In addition, in [17], the zone of inhibition at 6.25 µg/mL was determined as 16 mm. The MIC came to 6.25 µg/mL (≈ 15.2 µM) in the assay on Escherichia coli [4]; 6.5 µg/mL (≈ 15.8 µM) against Aspergillus fumigatus [5]; 6.25 µg/mL (≈ 15.2 µM) in the assay with Pseudomonas aeruginosa [6]; 6.25 µg/mL (≈ 15.2 µM) in the assay with Klebsiella pneumoniae [8]; 6.25 µg/mL (≈ 15.2 µM) against Staphylococcus aureus [9]; 6.25 µg/mL (≈ 15.2 µM) against Aspergillus flavus [10]. The MIC (against Talaromyces marneffei [14]; in assay [15]) was 6.25 µg/mL (≈ 15.2 µM) throughout. Besides, the zone of inhibition at 6.5 µg/mL with Aspergillus fumigatus [13] came to 16 mm. The molecule further gave an inhibition in vivo at 50 mg/kg in the assay on Rattus norvegicus [16] of 25.8%.

Regarding `Cc1cc(C)cc(-c2nn3c(-c4cc(Cl)cc(Cl)c4Cl)nnc3s2)c1`, the zone of inhibition at 6.25 µg/mL (in the assay on Aspergillus flavus [2]; in the assay on Pseudomonas aeruginosa [7]; with Escherichia coli [11]; in assay [17]) was 16 mm throughout. Further, the zone of inhibition at 12 µg/mL in the assay on Aspergillus fumigatus [18], in the assay with Talaromyces marneffei [19], in the assay with Staphylococcus aureus [20] and with Klebsiella pneumoniae [21] was 11 mm in each case. For the same molecule, the MIC with Escherichia coli [4] was 6.25 µg/mL (≈ 15.3 µM); in the assay on Aspergillus fumigatus [5], 12 µg/mL (≈ 29.3 µM); in the assay on Pseudomonas aeruginosa [6] it was 6.25 µg/mL (≈ 15.3 µM); against Klebsiella pneumoniae [8], 12 µg/mL (≈ 29.3 µM); against Staphylococcus aureus [9] it was 12 µg/mL (≈ 29.3 µM); in the assay with Aspergillus flavus [10], 6.25 µg/mL (≈ 15.3 µM). Moreover, the MIC worked out at 12 µg/mL (≈ 29.3 µM) against Talaromyces marneffei [14] and 6.25 µg/mL (≈ 15.3 µM) in [15].

Turning to `Clc1cc(Cl)c(Cl)c(-c2nnc3n2N=C(c2ccccc2)CS3)c1`, the zone of inhibition at 6.25 µg/mL with Aspergillus fumigatus [22], in the assay on Pseudomonas aeruginosa [7] and in the assay with Klebsiella pneumoniae [12] was 16 mm each time. In addition, the zone of inhibition at 12 µg/mL (with Talaromyces marneffei [19]; in assay [23]; with Aspergillus flavus [24]; in the assay on Escherichia coli [25]; in the assay on Staphylococcus aureus [20]) was 11 mm throughout. Also, the minimal inhibitory concentration (MIC) in the assay on Escherichia coli [4] came out at 12 µg/mL (≈ 30.3 µM); in the assay on Aspergillus fumigatus [5], 6.25 µg/mL (≈ 15.8 µM); with Pseudomonas aeruginosa [6], 6.25 µg/mL (≈ 15.8 µM); against Klebsiella pneumoniae [8] it was 6.25 µg/mL (≈ 15.8 µM); with Staphylococcus aureus [9] it was 12 µg/mL (≈ 30.3 µM); in the assay on Aspergillus flavus [10], 12 µg/mL (≈ 30.3 µM). The MIC (against Talaromyces marneffei [14]; in assay [15]) was 12 µg/mL (≈ 30.3 µM) in each case.

As for `Cc1cc(C2CCCCC2)n(O)c(=O)c1.NCCO` [CICLOPIROX OLAMINE], the zone of inhibition at 6.25 µg/mL in the assay with Aspergillus fumigatus [22] and in the assay with Talaromyces marneffei [1] was 16 mm each time. In addition, the MIC against Aspergillus fumigatus [5] came to 6.25 µg/mL; against Aspergillus flavus [10] it was 3.12 µg/mL; against Talaromyces marneffei [14], 6.25 µg/mL; in assay [15] it was 3.12 µg/mL. Besides, the zone of inhibition at 3.125 µg/mL amounted to 27 mm in assay [26] and 25 mm in the assay with Aspergillus flavus [27].

As to `O=C(O)c1cn(C2CC2)c2cc(N3CCNCC3)c(F)cc2c1=O` [CIPROFLOXACIN], the zone of inhibition at 1.56 µg/mL with Staphylococcus aureus [28] turned out to be 22 mm. In addition, the zone of inhibition at 6.25 µg/mL in the assay with Pseudomonas aeruginosa [7], with Escherichia coli [11] and with Klebsiella pneumoniae [12] was 16 mm each time. Besides, the minimal inhibitory concentration (MIC) in the assay on Klebsiella pneumoniae [8] stood at 6.25 µg/mL (≈ 18.9 µM); in the assay with Staphylococcus aureus [9], 1.56 µg/mL (≈ 4.71 µM).

The molecule `COc1ccc2c(c1)c(CC(=O)O)c(C)n2C(=O)c1ccc(Cl)cc1` [INDOMETHACIN] yielded an inhibition in vivo at 1.5 mg/kg in the assay on Rattus norvegicus [29] of 59.7%.

Usually MIC stands for the least concentration at which growth counts as inhibited. Read a high MIC as a less susceptible organism. The inhibition in vivo is the relative decrease from the control value, in per cent.

(Values after ChEMBL document CHEMBL1149822, “Synthesis, antimicrobial and anti-inflammatory activities of some 1,2,4-triazolo[3,4-b][1,3,4]thiadiazoles and 1,2,4-triazolo[3,4-b][1,3,4]thiadiazines bearing trichlorophenyl moiety” (2008).)
